bovine MsrA act: bovine methionine sulfoxide reductase A activation | purified bovine MsrA, absorbance read-out | actives 0.3% (n = 360,000) | AID 602163 | activation, % at 10.6 µM; in the data active = activation above about 7.5%
HGIII-sPLA2 inh: Inhibits HGIII-sPLA2 liposome hydrolysis, primary screen; actives 0.56% (n = 370,000); QFRET BODIPY PC-A2 liposome hydrolysis, fluorescence; AID 743126; Q9NZ20; inhibition, % at 12.2 µM;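 active = inhibition above mean plus 3 SD of compounds lying within the high and low control bounds, cut at about 19% in these data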
Target sequence (Q9NZ20 whole entry, looked up): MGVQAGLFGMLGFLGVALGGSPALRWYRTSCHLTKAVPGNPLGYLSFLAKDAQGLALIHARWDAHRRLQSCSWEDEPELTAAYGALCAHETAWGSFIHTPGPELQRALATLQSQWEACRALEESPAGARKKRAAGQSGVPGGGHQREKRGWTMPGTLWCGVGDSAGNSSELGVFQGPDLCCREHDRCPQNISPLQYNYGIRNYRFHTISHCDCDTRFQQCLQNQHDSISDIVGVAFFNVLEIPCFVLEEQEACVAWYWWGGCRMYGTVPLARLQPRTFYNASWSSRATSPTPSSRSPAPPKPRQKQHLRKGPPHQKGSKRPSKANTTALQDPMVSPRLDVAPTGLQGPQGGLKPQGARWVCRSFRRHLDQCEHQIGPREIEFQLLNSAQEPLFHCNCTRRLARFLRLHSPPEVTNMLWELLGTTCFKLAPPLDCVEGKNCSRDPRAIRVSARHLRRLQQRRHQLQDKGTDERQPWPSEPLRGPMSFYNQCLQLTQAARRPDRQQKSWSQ
ASAP1 GAP inh: inhibitors of human ASAP1 ArfGAP activity; inhibition, % at 16.5 µM; Q9ULH1; ASAP1-stimulated ARF1 GTP hydrolysis, GDP FP detection; actives 0.19% (n = 360,000); AID 624377; in the data active = inhibition above about 25%
ARFGAP1 inhibitor: rat ARFGAP1 inhibition | Q62848 | Arfgap1-stimulated ARF1 GTP hydrolysis, GDP FP detection | inhibition, % at 16.5 µM | actives 0.26% (n = 360,000) | AID 651572;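 active = inhibition above a per-plate limit, mean inhibition of low control wells plus 3 SD, cut at about 25% in these data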
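Assay system: Rat Arfgap1 GAP domain (His6, aa 1-136), purified enzyme | Buffer or medium: HEPES 25 mM pH 7.5, NaCl 150 mM, MgCl2, DTT | Schedule: GTP hydrolysis reaction 2 h at 25 °C | Signal: FP of antibody-bound GDP Alexa 633 tracer, ex 620/em 688 nm | Measure: Percent inhibition of Arfgap1-stimulated GTP hydrolysis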
MsrA inh: inhibits bovine methionine sulfoxide reductase A | purified bovine MsrA, absorbance read-out | inhibition, % at 15.5 µM | actives 0.75% (n = 360,000) | AID 651718; in the data active = inhibition above about 4.5%
Rev-erbA mod: modulators of human Rev-erb alpha DNA binding; P20393; Rev-erbα–FITC-DNA binding, fluorescence polarization, 90 min; activity, % at 10 µM; actives 0.79% (n = 370,000);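 active = activity above about 14%, limit read from the data; passing the limit was not always enough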
ASAP1 GAP conf: ASAP1 inhibition confirmed; actives 37% (n = 620); inhibition, % at 16.5 µM; shares compounds with ASAP1 GAP inh; ASAP1-stimulated Arf1 GTPase, GDP fluorescence polarization;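 active = mean inhibition over triplicates exceeds the hit threshold derived for the earlier primary screening run, cut at about 25% in these data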
Numbers stand for hits; n = inactive; x = not tested or not shown. Rows were chosen to be rich in hits. Some 2.7% of all compounds tested hit in one or more screens of this group.

SMILES	bovine MsrA act	HGIII-sPLA2 inh	ASAP1 GAP inh	ARFGAP1 inhibitor	MsrA inh	Rev-erbA mod	ASAP1 GAP conf
COc1ccc(N(C(=O)CCl)C(C(=O)NC2CCCCC2)c2cccnc2)cc1 (centres undefined)	n	n	70	n	n	n	n
C[C@H](CO)N1C[C@H](C)[C@H](CN(C)C(=O)Nc2ccc(F)cc2)Oc2c(NC(=O)c3ccc(-c4nccs4)cc3)cccc2C1=O	n	n	31	n	n	n	n
CC(/C=N/NC(=O)c1nnn(-c2nonc2N)c1C(C)C)=C\c1ccccc1	n	n	29	n	n	n	n
Cc1ccc(C)c(NC(=S)N2CCN(Cc3ccccc3)CC2)c1	n	n	n	n	n	n	x
O=C(O)CCCN1C(=O)/C(=C\C(Cl)=C\c2ccccc2)SC1=S	n	n	33	n	n	n	61
C=CCn1cnnc1SCC(=O)NCC1COc2ccccc2O1 (centres undefined)	n	n	31	n	n	n	n
O=C(Nc1c(-c2ccccc2)[nH][nH]c1=O)c1ccc2c(c1)OCO2	x	n	n	n	n	n	x
CSCCNC(=O)C1(C)CCN1C(=O)CCc1ccccc1 (centres undefined)	n	n	29	n	n	n	n
CN(CCc1ccccn1)C(=O)Cn1nc(-c2ccccc2)ccc1=O	x	n	x	x	x	n	x
CC(C)Nc1nc(NC(N)=S)nc(NC(C)(C)C)n1	n	n	n	n	n	n	x
COC(=O)[C@]12C[C@H](CC(=O)N3CCC(c4ccccc4)CC3)C(=O)N(CCc3ccc(OC)c(OC)c3)C1=C[C@H](C(C)C)O[C@@H]2C1CC1	x	n	x	x	x	n	x
COC[C@@H]1CCCN1c1ccc2c(c1)O[C@@H]1CCN(C1)S2(=O)=O	x	n	x	x	x	n	x
O=C(Nc1ccc2ccccc2c1)OC1CCS(=O)(=O)C1 (centres undefined)	n	n	n	n	n	n	x
CN[C@@H]1[C@H](OC2[C@H](O[C@H]3[C@H](O)[C@@H](O)[C@H](N=C(N)N)[C@@H](O)[C@@H]3N=C(N)N)O[C@@H](C)[C@]2(O)C=O)O[C@@H](CO)[C@H](O)[C@H]1O (some centres undefined)	x	x	x	x	x	n	x
Cc1noc(C)c1NC(=O)N(C)C[C@H]1Oc2ccc(NS(=O)(=O)c3ccccc3)cc2C(=O)N([C@H](C)CO)C[C@@H]1C	n	n	n	n	n	n	x
CCC(=O)Oc1ccc2c(c1)CCC1C2CC[C@@]2(C)C1CC[C@@H]2OC(=O)CC (some centres undefined)	x	x	x	x	x	n	x
COc1ccc(N/N=C(\C#N)C(=N)SCc2ccccc2)cc1	n	n	26	n	n	n	n
O=C(COC(=O)c1ccc2c(c1)C(=O)N(c1cccc3ncccc13)C2=O)c1ccc(Cl)cc1	n	n	145	n	n	n	177
CCOC(=O)[C@]12CCCC=C1N(Cc1ccc(OC)cc1)C(=O)[C@@H]2CC(=O)NCc1ccc(C)o1	x	n	x	x	x	n	x
COc1ccc(OC)c(C2SCCN2S(=O)(=O)c2cccc(C(F)(F)F)c2)c1 (centres undefined)	n	n	25	n	n	n	n
O=C(Nc1c(-c2ccc3c(c2)OCO3)[nH][nH]c1=O)c1ccccc1	n	n	30	n	n	n	n
COc1ccc2cc(C(=O)Nc3ccc(Cl)cc3)sc(=O)c2c1OC	n	n	56	n	n	n	56
COc1ccc2oc(=O)c(-c3csc(Nc4cccc(O)c4)n3)cc2c1	n	n	32	n	n	n	48
CNc1ccc(Cl)cc1S(=O)(=O)c1ccccc1[N+](=O)[O-]	n	n	n	n	n	n	x
CCN1CCN(c2ccc(S(=O)(=O)N3CCCCC3)cc2NC(=O)/C=C/c2ccc(F)cc2)CC1	n	n	n	n	n	n	x
SMILES	bovine MsrA act	HGIII-sPLA2 inh	ASAP1 GAP inh	ARFGAP1 inhibitor	MsrA inh	Rev-erbA mod	ASAP1 GAP conf
O=C(Cn1c2ccccc2c(=O)c2ccccc21)N/N=C/c1cc([N+](=O)[O-])ccc1N1CCCCCC1	n	n	37	n	n	n	40
Cc1cccc(Nc2nnc(SCC(=O)Nc3cccnc3Cl)s2)c1	n	n	29.7	n	n	n	n
COCCNC(=S)N=Nc1c(O)[nH]c2ccc([N+](=O)[O-])cc12	n	n	30	n	n	n	41
COc1ccccc1NC(=O)Nc1ccc2c(c1)OCCO2	n	n	n	n	n	n	x
Cc1cc(C(=O)O[C@H]2CCC[C@@]3(C(=O)N(Cc4ccccc4)c4ccccc43)[C@H]2NC(=O)CCc2ccccc2)no1	x	n	x	x	x	n	x
CC(C)c1ccc(OCC(=O)Nc2ccc(S(=O)(=O)Nc3ccccn3)cc2)cc1	n	n	25	n	n	n	n
CC1CCN(c2ccc(C(=O)O)cc2NS(=O)(=O)c2ccc(F)cc2)CC1	x	n	x	x	x	n	x
NC1=NN(c2c(Cl)cc(Cl)cc2Cl)C(=O)C1	n	n	26	n	n	n	n

Screens deposited in PubChem BioAssay by several laboratories.
